From PMC11718171 (Biophysics and Physicobiology, 2024)
Values belong to the compound of their own block, whether it stands above or below them. Ends that are not written are not given here.

How the values were obtained:
Lg-CD86 = assay: Orthogonality of labeling, Lg-CD86-expressing cells; format: cell-based, human; conditions: 10 nM each, simultaneous labeling, HEK293
Method in brief: (§1)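 HEK293A cells in DMEM with 5% FBS, seeded on coverslips and same-day transfected (Lipofectamine 3000, 1 µg total plasmid made up with pCAGGS) with LgBiT-, SNAP- or HaloTag-fused CD86 (1-277). Co-labeled with SF650-FiBiT, SNAP-cell TMR-star and Halo-JF549 in phenol red-free complete DMEM, 15 min, 37°C. Washed thrice, imaged in 0.01% BSA-HBSS. Bright spots counted against coverslip background.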

SNAP-CD86 = assay: Orthogonality of labeling, SNAP-CD86-expressing cells; format: cell-based, human; conditions: 10 nM each, simultaneous labeling, HEK293
Method in brief: as §1

LgBiT = conditions: in vitro, grating-coupled interferometry; ref [27]; cited from earlier work
[1] = Non-specific binding on coverslips; conditions: 10 nM, washed three times with complete phenol red-free DMEM, then BSA-HBSS
Method in brief: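 No cells: fluorescent HiBiT or FiBiT peptide diluted in phenol red-free DMEM with 5% FBS, penicillin, streptomycin and glutamine. Added to a dish containing a glass coverslip and held 15 min at 37°C. Washed three times, mounted in a chamber in HBSS with 0.01% BSA, then imaged at single-molecule level for adsorbed bright spots.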

Compound: CN(C)c1ccc2c(-c3cc(C(=O)NCc4ccc(COc5nc(N)nc6nc[nH]c56)cc4)ccc3C(=O)[O-])c3ccc(=[N+](C)C)cc-3oc2c1 [SNAP-TMR]
staining of Lg-CD86-expressing cells (Lg-CD86): not by SNAP-TMR nor Halo-JF549 | labeling of SNAP-CD86-expressing cells (SNAP-CD86): labeled by SNAP-TMR ligand

Compound: HiBiT: HiBiT peptide (~1.3 kDa), NanoLuc fragment (VSGWRLFKKIS; also: TMR label, site not given here)
on-time of LgBiT-HiBiT interaction (LgBiT): ~ 12 min

non-specific binding to coverslips [1]: greatly reduced the non-specific binding
Compound: TMR-DYKDDDDKGDGSVSGWRLFKKIS [TMR-FiBiT]
